# Compound activity: PubChem BioAssay, several laboratories
# aDG glyco up = alpha-DG glycosylation activation; activation, % at 10 µM; Pro5-aDG cells, alpha-DG glycosylation AlphaScreen (IIH6); 0% Pro5, 100% B10-LARGE cell signal; 360,000 tested, 0.22% active;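 active = activation of at least 8% versus controls, or a plate z-score of at least 8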;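 note: Pro5 are CHO cells carrying HIG-tagged alpha-DG that lacks glycosylation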
# CSN inh = inhibitors of human CSN-mediated cullin deneddylation. Purified CSN, SCF-Nedd8-OG deneddylation, fluorescence polarization. AID 651999. Q92905. 360,000 tested, 0.38% active. inhibition, % at 12.5 µM;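 active = pattern-corrected inhibition above about 35%, with an unprinted fluorescence ratio check between 0.5 and 1.5, limit read from the data, passing the limit was not always enough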;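 note: 0% = enzyme with substrate and 100% = substrate without enzyme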
#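 Assay system: HEK293T-derived human Csn5 enzyme; quantity: 0.24 nM enzyme; medium: Tris/NaCl/DTT buffer, pH 7.5; also added: substrate SCFSkp2-Nedd8OG, 10 nM; doses: 12.5 µM compound; schedule: 90 min reaction at room temperature; signal: FP; read-out: % inhibition of substrate cleavage by Csn5; benchmarks: substrate-only high control, full reaction low control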
# Rpn11 block = inhibitors of human proteasome Rpn11; O00487; inhibition, % at 20 µM; AID 588493; 360,000 tested, 0.59% active; human 26S proteasome, Ub4-pepOG fluorescence polarization; 20S core pre-blocked with epoxomicin;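 active = inhibition at 20 µM, scaled to each plate's controls, above about 33%, limit read from the data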
# Target sequence (O00487 whole entry, looked up): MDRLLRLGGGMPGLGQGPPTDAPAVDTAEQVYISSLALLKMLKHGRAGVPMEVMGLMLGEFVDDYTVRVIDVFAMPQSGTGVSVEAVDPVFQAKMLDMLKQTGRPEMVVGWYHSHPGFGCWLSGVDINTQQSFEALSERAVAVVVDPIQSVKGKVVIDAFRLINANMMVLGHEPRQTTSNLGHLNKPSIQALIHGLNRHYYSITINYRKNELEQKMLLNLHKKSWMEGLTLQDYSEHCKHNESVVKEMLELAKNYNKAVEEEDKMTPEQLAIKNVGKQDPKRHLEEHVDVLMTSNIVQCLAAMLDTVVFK
# HNF4A DNA FP = change in binding of human HNF4 alpha to DNA; P41235; HNF4a-FITC DNA binding, fluorescence polarization, 1 h; activity change, % at 10 µM; 360,000 tested, 0.3% active; AID 1224865; in the data active = activity change above about 30%, passing the limit was not always enough
# Xi reactivation = reactivates the inactive X chromosome in mouse fibroblasts. AID 743238. activation, % at 7.58 µM. 360,000 tested, 0.055% active. XiGFP mouse fibroblasts, % GFP-positive cells imaging, 3 d; cells co-treated with 5-aza-dC sensitizer; scaled so ellipticine positive control = 100%;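 active = mean normalized replicate activation at least 10% and every replicate at or above 10%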;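 note: 0% = median of on-plate neutral control wells and 100% = ellipticine 6 µM median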
#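 Schedule: 3 d treatment, 15 min room-temperature fixation; system: 68-5-11 XiGFP fibroblast line; buffer or medium: DMEM plus 5-aza-dC sensitizer; control set: ellipticine 6 µM positive control; compound: one concentration, pinned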
# TPT1 inhibitor = inhibitors of Candida albicans tRNA 2'-phosphotransferase TPT1 | recombinant caTPT1, FP RNA substrate dephosphorylation | 300,000 tested, 0.81% active | AID 1962 | inhibition, % at 5 µM;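 active = inhibition above the mean of all tested compounds plus 3 SD, set per screening campaign, cut at about 24% in these data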;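 note: plate controls were DMSO alone for no effect and ferristatin control at 100 nM for full effect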
# TPT1 inh confirm = confirmation of Candida albicans TPT1 inhibitors; 2,400 tested, 74% active; inhibition, % at 5 µM; shares compounds with TPT1 inhibitor; AID 2149; recombinant caTPT1, fluorescence polarization, RNase T1 coupled;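 active = inhibition above the primary screen limit, the mean inhibition of all tested compounds plus 3 SD, cut at about 25% in these data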
# RNase T1 inh = blocks Aspergillus oryzae RNase T1, a TPT1 counter-screen | shares compounds with TPT1 inhibitor | RNase T1 cleavage, fluorescence polarization, 1536-well | inhibition, % at 5 µM | 2,400 tested, 83% active;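 active = inhibition above the solvent-only control well mean plus 3 SD, limit set per screening run, cut at about 23% in these data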;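 note: plate controls were DMSO wells with enzyme for no effect and wells without RNase T1 for full effect; inhibitors block cleavage so intact labeled substrate keeps polarization high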
# Target sequence (P00651 whole entry, looked up): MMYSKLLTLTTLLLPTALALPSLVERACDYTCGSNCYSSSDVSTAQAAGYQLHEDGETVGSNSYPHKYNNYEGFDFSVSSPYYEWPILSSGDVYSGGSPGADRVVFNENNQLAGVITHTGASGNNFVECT
# Rpn11 inh conf = Rpn11 inhibition confirmation, single concentration; shares compounds with Rpn11 block; purified human 26S proteasome, Ub4-pepOG fluorescence polarization; proteasome pretreated with epoxomicin; 1,900 tested, 29% active; inhibition, % at 20 µM
# MMP-2 counter-1 = counter-screen for RPN11 inhibitors: inhibition of human MMP-2 | shares compounds with Rpn11 block | recombinant MMP-2, FRET peptide cleavage fluorescence | inhibition, % at 20 µM | 1,900 tested, 4% active | AID 602330;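 note: human MMP-2 activated beforehand with APMA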
# Thrombin inh = blocks bovine thrombin, flagging nonselective RPN11 hits. shares compounds with Rpn11 block. bovine thrombin cleavage of Ub4-pepOG, fluorescence polarization. inhibition, % at 20 µM. 1,900 tested, 13% active;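 active = mean inhibition at least 40% at 20 µM, or signal 3 deviations below plate average, so some actives read negative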;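 note: plate controls were thrombin with DMSO for no effect and buffer wells lacking thrombin for full effect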
# CSN deneddyl val = Csn5 (human) deneddylation inhibition, single-concentration validation; shares compounds with CSN inh; Csn5 deneddylation of SCF-Nedd8OG, fluorescence polarization, 90 min; inhibition, % at 16.6 µM; 540 tested, 62% active; AID 720654; in the data active = inhibition above about 50%;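 note: 0% = DMSO with enzyme and 100% = no enzyme wells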
# MMP-2 counter-2 = MMP-2 (human) inhibition, counter-screen for CSN hits; shares compounds with CSN inh; recombinant MMP-2, FRET substrate fluorescence, 60 min; inhibition, % at 16.6 µM; 540 tested, 33% active; AID 720655;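 active = corrected plate-normalized z-score of 5 or more, or -5 or less, or inhibition of 15% or more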;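 note: plate controls were DMSO wells with enzyme for no effect and buffer wells lacking MMP-2 for full effect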
# Thrombin counter = blocks bovine thrombin in a CSN deneddylation counter-screen | bovine thrombin cleavage of Ub4-pepOG, fluorescence polarization | inhibition, % at 16.6 µM | 540 tested, 49% active | shares compounds with CSN inh;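 active = inhibition at or above a set limit, with a fluorescence interference ratio between 0.5 and a set maximum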
# HNF4A confirm = change in binding of human HNF4 alpha to DNA, retest | activity change, % at 12.5 µM | AID 1224897 | 210 tested, 99% active | HNF4A-FITC DNA binding, fluorescence polarization, 1 h | shares compounds with HNF4A DNA FP; call rule not given here
# The depositor's hits bear a star; / = no result shown. Most compounds without a hit are left out; they make up all but 1.3% or so of the library. Cut-off read from the data, not from the text of the source, unless noted: active = inhibition above about 40%; inactive = the rest.
SMILES,aDG glyco up,CSN inh,Rpn11 block,HNF4A DNA FP,Xi reactivation,TPT1 inhibitor,TPT1 inh confirm,RNase T1 inh,HNF4A confirm,others
N#CCc1nc2ccc(S(=O)(=O)N3CCOCC3)cc2s1,0.1,49.4*,/,51.8*,-0.1,85.1*,62.4*,76.2*,54.5*,
O=S(=O)(Cc1ccccc1)NCC[C@@H]1CC[C@H](NS(=O)(=O)c2ccc(F)cc2)[C@H](CO)O1,/,/,/,/,0.4,/,/,/,/,
O=C(Nc1ccc(S(=O)(=O)Nc2nccs2)cc1)c1ccc(N2C(=O)c3ccccc3C2=O)cc1,0.0,67.2*,67.9*,53.3*,0.2,41.4*,64.8*,77.4*,65.8*,Rpn11 inh conf=91.3*;MMP-2 counter-1=-28.9;Thrombin inh=46.0*
Cc1ccc2nc(/C(C#N)=C/c3ccc(-c4ccccc4C(=O)O)o3)[nH]c2c1,-0.1,75.8*,/,96.6*,-0.1,133.1*,139.1*,132.0*,/,CSN deneddyl val=63.0*;MMP-2 counter-2=-31.9*;Thrombin counter=68.3
O=C(CCN1C(=O)/C(=C\c2ccco2)SC1=S)Nc1ccc(C(=O)O)c(O)c1,0.1,57.4*,69.9*,-20.1,0.0,25.4*,11.2,14.6,/,Rpn11 inh conf=23.4;MMP-2 counter-1=26.1;Thrombin inh=21.9;CSN deneddyl val=72.0*;MMP-2 counter-2=14.2;Thrombin counter=1.1
C[C@H](CO)N1C[C@H](C)[C@@H](CN(C)C(=O)NC2CCCCC2)OCCCC[C@H](C)Oc2ccc(NS(=O)(=O)c3ccc(F)cc3)cc2C1=O,/,/,/,/,-0.1,/,/,/,/,
CCOc1cc(/C=C2\N=C3CCCCCN3C2=O)ccc1O,0.6,58.4*,/,48.7*,-0.6,43.1*,57.9*,60.1*,71.4*,
CCOC(=O)/C(C#N)=C/C=C1\C=Cc2ccccc2N1CC,-0.5,44.2*,/,94.1*,0.4,79.0*,83.5*,92.6*,101.5*,CSN deneddyl val=99.5*;MMP-2 counter-2=-1.2;Thrombin counter=54.7*
CO[C@H]1CN(C)C(=O)c2cc(NS(=O)(=O)CC(F)(F)F)ccc2OC[C@@H](C)N(Cc2ccccn2)C[C@H]1C,/,/,/,/,0.1,/,/,/,/,
CC(C)NC(=O)N(C)C[C@@H]1Oc2cc(C#Cc3ccccn3)ccc2S(=O)(=O)N([C@H](C)CO)C[C@H]1C,/,/,/,/,-0.6,/,/,/,/,
CCc1cc(=O)oc2cc(C)cc(OC(C)C(=O)NCCCN3CCOCC3)c12 (stereo unspecified),0.1,-3.3,0.2,1.7,0.0,0.7,/,/,/,
Nc1[nH]c2cc([N+](=O)[O-])ccc2c1-c1ccccn1,-0.2,63.9*,/,91.4*,100.4*,101.1*,102.3*,105.5*,/,CSN deneddyl val=49.0;MMP-2 counter-2=-4.8;Thrombin counter=43.8*
Cc1noc(C)c1S(=O)(=O)N(C)C[C@@H]1Oc2ccc(NS(=O)(=O)c3ccc(F)cc3)cc2C(=O)N([C@@H](C)CO)C[C@@H]1C,/,/,/,/,-0.7,/,/,/,/,
COc1cc([C@@H]2[C@H]3CNCC=C3C(C#N)=C(N)C2(C#N)C#N)ccc1OC(C)C,0.1,17.2,/,48.1*,/,34.3*,24.2*,35.6*,56.4*,
